Screens deposited in PubChem BioAssay by several laboratories.
MEKK2 mut-MEK5: signal of MEK5 binding to mutant human MEKK2 PB1 domain; percent response, % at 10 µM; bead flow cytometry, Alexa488-MEK5 binding to MEKK2 mutant; AID 1530; 290,000 compounds, 0.35% hits; in the data active = percent response above about 24%, passing the limit was not always enough
MEKK2wt PB1 HTS: raises or lowers MEK5 binding to wildtype human MEKK2 PB1 domain. 290,000 compounds, 1.1% hits. bead flow cytometry, Alexa488-MEK5 binding to MEKK2 WT; actives lie on both sides. Q9Y2U5. binding response (% of control), % at 10 µM; in the data active = binding response below about 67% or above about 130%
MEKK3 PB1 HTS: modulators (inhibitors or enhancers) of MEK5 binding to human MEKK3 PB1 domain. Q99759. bead-based flow cytometry, Alexa488-MEK5 binding to MEKK3; actives lie on both sides; 0 = blocked by unlabeled MEK5, 100 = vehicle. binding response (% of control), % at 10 µM. 290,000 compounds, 1.4% hits;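 active = binding response more than 3 SD above or below the average of its plate-row segment, actives on both sides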;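 note: Alexa488 bead fluorescence after subtracting the streptavidin-only scavenger bead signal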
ABCB1 inh: human ABCB1 inhibition, ABCG2 as counter-screen | inhibition, % at 6.6 µM | CCRF-Adr cells, JC-1 efflux, flow cytometry | 190,000 compounds, 0.067% hits | AID 1326 | P08183; in the data active = inhibition above about 40%;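 note: 0% = vehicle and 100% = reference inhibitor; higher value means more JC-1 retained so stronger ABCB1 efflux block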
WT yeast gro inh: growth inhibition of WT yeast, mitochondrial fusion screen; AID 1362; inhibition, % at 10 µM; 190,000 compounds, 2.1% hits; mitochondrial fusion phenotypic screen, WT strain; in the data active = inhibition above about 58%; tested in S. cerevisiae
ABCG2 block: human ABCG2 inhibition, ABCB1 as counter-screen | Q9UNQ0 | IgMXP3 cells, JC-1 efflux, flow cytometry | inhibition, % at 6.6 µM | 190,000 compounds, 0.1% hits | AID 1325;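 active = inhibition above 80%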;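 note: 0% = DMSO and 100% = nicardipine control wells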
Target sequence (Q9UNQ0 whole entry, looked up): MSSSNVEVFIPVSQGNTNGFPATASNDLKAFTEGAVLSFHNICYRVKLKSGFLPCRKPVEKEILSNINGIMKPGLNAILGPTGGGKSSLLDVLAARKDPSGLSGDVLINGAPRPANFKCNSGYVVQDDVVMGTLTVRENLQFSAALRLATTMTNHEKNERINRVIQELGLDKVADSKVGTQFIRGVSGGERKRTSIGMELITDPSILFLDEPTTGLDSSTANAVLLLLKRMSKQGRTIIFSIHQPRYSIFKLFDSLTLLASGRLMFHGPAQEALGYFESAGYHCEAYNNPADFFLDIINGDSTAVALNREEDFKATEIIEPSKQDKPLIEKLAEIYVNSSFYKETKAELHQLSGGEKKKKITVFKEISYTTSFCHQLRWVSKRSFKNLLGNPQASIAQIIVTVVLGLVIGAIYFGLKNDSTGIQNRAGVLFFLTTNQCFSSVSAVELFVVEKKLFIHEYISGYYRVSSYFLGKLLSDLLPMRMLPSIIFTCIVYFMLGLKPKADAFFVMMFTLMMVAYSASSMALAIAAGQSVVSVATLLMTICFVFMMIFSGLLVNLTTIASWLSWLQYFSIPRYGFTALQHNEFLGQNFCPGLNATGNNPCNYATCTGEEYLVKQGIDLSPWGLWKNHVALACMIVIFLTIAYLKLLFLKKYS
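Assay system – ABCG2 IgMXP3 and barcoded ABCB1 CCRF-Adr cell mix · Input – 3 million cells/mL in well · Reagent – JC-1 fluorescent substrate · Compound – single test compound dose, 6.6 µM final · Timing – 10 min exposure at 25 °C with rotation, no wash · Detection – flow cytometry of retained JC-1 fluorescence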
* hit, by the source's call; / = no result shown; + = active, no number. Hits are enriched below; roughly 3.5% of the tested compounds scored in any of these assays.

SMILES | MEKK2 mut-MEK5 | MEKK2wt PB1 HTS | MEKK3 PB1 HTS | ABCB1 inh | WT yeast gro inh | ABCG2 block
CCc1cccc(CC)c1NC(=S)NCCc1c(C)[nH]c2ccccc12 | -4 | 99 | 103 | 2 | 68* | 7
COc1ccccc1NC(=O)CC1S/C(=N/N=C2\CCCc3ccccc32)NC1=O (configuration not stated) | 2 | 95 | 98 | 2 | 63* | 4
CC(C)C1=CC(=Nc2ccc(S(N)(=O)=O)cc2)C=C(C(C)C)C1=O | 1 | 105 | 107 | / | / | /
CC1=CCC(C(=O)O)(C(=O)N/N=C/c2cccs2)C(c2ccc([N+](=O)[O-])cc2)C1 (configuration not stated) | -3 | 102 | 97 | 0 | 70* | 1
Cc1c(NC(=O)c2cnn3c2NC(c2ccco2)CC3C(F)(F)F)c(=O)n(-c2ccccc2)n1C (configuration not stated) | 2 | 104 | 100 | 0 | -4 | -1
COc1ccc(-c2ccnc(-c3ccc(OCCCF)cc3)n2)cc1 | -10 | 98 | 99 | 1 | 26 | 23
CCNc1nc(NCC)nc(SCCOc2ccc(C)cc2)n1 | -2 | 97 | 101 | 0 | 88* | 15
Cc1ccn2cc(CSc3ccccc3)nc2c1 | 12 | 108 | 104 | 2 | 60* | 5
Cc1[nH]c2ccc(F)cc2c1CCN(Cc1ccco1)C(=S)NC(C)(C)C | 4 | 133 | 111 | 1 | 67* | 8
Cc1ccc(-c2nc3ccccc3c(=O)n2CCCN2CCOCC2)cc1 | -2 | 91 | 91 | 1 | -4 | 2
CC(=O)Nc1ccc(S(=O)(=O)Nc2cccc(-c3csc(C)n3)c2)cc1 | -5 | 98 | 100 | 0 | -5 | -2
CCn1c(C)c(C)c2cc(C(=O)NCCCN3CCCCC3C)ccc21 (configuration not stated) | 41* | 17* | 103 | / | / | /
Clc1ccc(-c2nnnn2-c2ccc(Cl)c(Cl)c2)cc1Cl | 12 | 104 | 100 | 2 | 79* | 6
COc1ccc(-c2cc(C(=O)N3CCN(c4ncccn4)CC3)c3ccccc3n2)c(OC)c1 | -2 | 106 | 103 | 4 | 59* | 1
O=c1[nH]ncc(N/N=C\c2cccnc2)c1Cl | 4 | 100 | 99 | / | / | /
COc1ccc2c(c1)C(C)=CC(C)(C)N2S(=O)(=O)c1ccc(C)cc1 | -13 | 81 | 95 | 1 | 45 | 5
Nc1cc(N)nc(SCC(=O)N2CCc3ccccc32)n1 | 6 | 98 | 101 | 0 | 99* | 1
CN1/C(=C/C(=S)NC(=O)C2(C)CC2(Cl)Cl)C(C)(C)c2ccccc21 (configuration not stated) | -6 | 91 | 97 | 0 | 49 | 0
COc1ccc(Cl)cc1C(=O)CSc1nnnn1C1CCCCC1 | -2 | 94 | 99 | 0 | 72* | 2
CCC(CC)NC(=O)COC(=O)c1ccc(OCc2ccc(C(C)=O)cc2OC)c(OC)c1 | -2 | 98 | 97 | 3 | 1 | 26
C[C@]12C(=O)N(c3ccc(Cl)cc3)C(=O)N1[C@@H]1c3ccccc3OC[C@@H]1[C@H]2c1ccccc1 | 3 | 96 | 99 | / | / | /
COc1ccc(/C=C2\SC(=S)N(NC(=O)c3csc4c3CCCC4)C2=O)cc1 | 3 | 99 | 103 | 0 | 5 | -1
CC(C)N(C(C)C)S(=O)(=O)c1ccc(NC(=O)c2cnccn2)cc1 | 7 | 103 | 102 | / | / | /
Cc1ccc(O)c(O)c1 | 1 | 99 | 99 | / | / | /
CCCCNC(=S)N(C)/N=C/c1c(F)c(F)c(F)c(F)c1F | 5 | 114 | 112 | -1 | 60* | /
COc1cccc(C2(CSc3nnc(-c4cc(OC)c(OC)c(OC)c4)o3)OCCO2)c1 | / | / | / | 4 | 0 | 28
NS(=O)(=O)c1ccc(CCNC(=S)NC2CCCC2)cc1 | -15 | -10* | 95 | 1 | -22 | 1
Cc1cc(C)c2nc(N3CCCC(C(=O)N4CCN(c5ncccn5)CC4)C3)sc2c1 (configuration not stated) | 1 | 97 | 97 | 0 | 67* | 2
COc1ccccc1NC(=S)NC(NC(=O)CC(C)C)C(Cl)(Cl)Cl (configuration not stated) | -9 | 99 | 101 | 0 | -8 | 2
CCOC(=O)C1(S(=O)(=O)c2ccc(Cl)cc2)CCN(Cc2ccc(C)cc2)CC1 | -4 | 99 | 96 | 1 | 72* | 3
